According to ChEMBL document CHEMBL3826973, “Binding characterization, synthesis and biological evaluation of RXRα antagonists targeting the coactivator binding site” (Bioorg Med Chem Lett, 2016):
Active and inactive are the calls of the source. No cut-off for these calls is given here.

Key:
[1] = target: T1, Retinoic acid receptor RXR-alpha (Homo sapiens) (UniProt P19793); experiment: Antagonist activity at RXRalpha (unknown origin) expressed in HEK293T cells assessed as inhibition of receptor transactivation at 10 uM after 12 hrs in presence of 9-cis-RA by luciferase reporter gene assay relative to control; type: cell-based; conditions: HEK-293T
T1 sequence (whole entry): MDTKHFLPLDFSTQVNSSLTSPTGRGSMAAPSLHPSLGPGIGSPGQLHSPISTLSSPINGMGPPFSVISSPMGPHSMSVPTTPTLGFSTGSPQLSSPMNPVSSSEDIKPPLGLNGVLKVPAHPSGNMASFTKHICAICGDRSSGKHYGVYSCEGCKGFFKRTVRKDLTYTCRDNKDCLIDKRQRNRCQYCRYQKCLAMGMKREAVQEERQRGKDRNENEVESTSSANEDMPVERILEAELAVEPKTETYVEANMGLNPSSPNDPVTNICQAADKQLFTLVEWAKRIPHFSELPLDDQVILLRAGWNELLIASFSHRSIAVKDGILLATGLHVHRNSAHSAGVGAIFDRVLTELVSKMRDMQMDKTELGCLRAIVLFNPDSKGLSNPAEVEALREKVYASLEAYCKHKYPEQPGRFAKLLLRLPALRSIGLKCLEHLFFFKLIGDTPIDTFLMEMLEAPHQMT
Method in brief: (§1)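 HEK-293T cells cotransfected with pG5-Luc reporter and an RXRα expression vector. Cells were treated with 9-cis-RA (10^-7 M) plus test compound for 12 h, and luciferase activity was read. The assay was run either as a single-concentration screen scored as % inhibition or at the indicated concentrations for dose-response.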

[2] = organism: Homo sapiens; experiment: Ratio of Kd for RXRalpha-LBD E453A mutant (unknown origin) to Kd for RXRalpha-LBD (unknown origin)
[3] = Binding affinity to RXRalpha-LBD E453A mutant (unknown origin) measured up to 300 sec by surface plasma resonance method; parameters: species or system Homo sapiens
[4] = target: T1, Retinoic acid receptor RXR-alpha (Homo sapiens); experiment: Binding affinity to RXRalpha-LBD (unknown origin) at 10 uM measured up to 201 sec in presence of 9-cis-RA by surface plasma resonance method
[5] = target: T2, Retinoic acid receptor RXR-alpha (Homo sapiens, UniProt P19793)
T2 sequence (P19793 whole entry): T1 sequence (whole entry)

[6] = target: T2, Retinoic acid receptor RXR-alpha; experiment: Binding affinity to RXRalpha-LBD (unknown origin) measured up to 300 sec by surface plasma resonance method
Method in brief: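 Surface plasmon resonance with the RXRα ligand-binding domain as the binding partner; affinity expressed as a dissociation constant (Kd).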

[7] = target: T1, Retinoic acid receptor RXR-alpha (Homo sapiens); conditions: HepG2, 20 ug/ml
[8] = target: T1, Retinoic acid receptor RXR-alpha (Homo sapiens); experiment: Antagonist activity at RXRalpha (unknown origin) expressed in HEK293T cells assessed as inhibition of receptor transactivation at 10 to 30 uM after 12 hrs in presence of 9-cis-RA by luciferase reporter gene assay; type: cell-based; conditions: HEK-293T; method in brief: as §1
[9] = target: T1, Retinoic acid receptor RXR-alpha (Homo sapiens); experiment: Binding affinity to RXRalpha-LBD (unknown origin) at 0.01 to 5 uM measured up to 260 sec by surface plasma resonance method

Row | SMILES | inhibition [1] | other results
1 | O=C(CSc1nc2ccccc2o1)N/N=C/c1cccc(O)c1O | 39.6% | 
2 | CCN(CC)c1ccc(/C=N/NC(=O)CSc2nc3ccccc3o2)cc1 | 19.3% | 
3 | COc1ccc(/C=N/NC(=O)CSc2nc3ccccc3o2)c(O)c1 | 57.3% | 
4 | O=C(CSc1nc2ccccc2o1)N/N=C/c1ccccc1F | 13% | 
5 | Cc1cc(=O)oc2c(/C=N/NC(=O)CSc3nc4ccccc4s3)c(O)ccc12 |  | Ratio [2]: 10; Kd [3]: 3610 nM; Activity [4]: Active
6 | CCN(CC)c1ccc(/C=N/NC(=O)CSc2nc3ccccc3o2)c(O)c1 (mixture of isomers) | 74.1% | IC50 [5]: 2810 nM; Kd [6]: 910 nM; inhibition [7]: Active
7 | O=C(CSc1nc2ccccc2o1)N/N=C/c1ccc(O)cc1O | 25.2% | 
8 | O=C(CSc1nc2ccccc2o1)N/N=C/c1ccc([N+](=O)[O-])cc1 | 12.7% | 
9 | COc1ccc2c(C)cc(=O)oc2c1/C=N/NC(=O)CSc1nc2ccccc2s1 (mixture of isomers) |  | inhibition [8]: inactive; Activity [9]: inactive
10 | O=C(CSc1nc2ccccc2o1)N/N=C/c1cccc(O)c1 | 16.2% | 
11 | O=C(CSc1nc2ccccc2o1)N/N=C/c1ccc(OCc2ccccc2)cc1 | 3.7% | 
12 | Cc1cccc(/C=N/NC(=O)CSc2nc3ccccc3o2)c1 | 47.9% | 
13 | CCN(CC)c1ccc(/C=N/NC(=O)CSc2nc3ccccc3o2)c(OC)c1 | 17.9% | 
14 | O=C(CSc1nc2ccccc2o1)N/N=C/c1ccc(O)c(O)c1O | 24.3% | 
15 | O=C(CSc1nc2ccccc2o1)N/N=C/c1cccc(F)c1 | 13.8% | 
16 | O=C(CSc1nc2ccccc2o1)N/N=C/c1ccc(OCc2ccccc2)cc1O | 43.9% | 
17 | O=C(CSc1nc2ccccc2o1)N/N=C/c1ccc(F)cc1O | 33.2% | 
